Screening results deposited in PubChem by Sanford-Burnham Center for Chemical Genomics.
Hits are enriched below; roughly 1.8% of the tested compounds scored in any of these assays.
LMPTP inh: LMPTP phosphatase inhibitors, primary screen, biochemical, fluorescence intensity, uHTS | recombinant LMPTP-A, OMFP fluorogenic substrate | Low molecular weight phosphotyrosine protein phosphatase (Homo sapiens), P24666 | 0.22% of 360,000 active | inhibition, % at 20 µM | AID 651560, 2012;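 active = compounds that cut the enzyme signal by at least half of the control window in the single-dose screen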
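Buffer or medium: Bis-Tris pH 6.0, DTT, detergent; Assay system: LMPTP-A enzyme; Quantity: 0.625 nM enzyme; Detection: endpoint fluorescence intensity; Times: 50 min dark incubation at room temperature; Controls: substrate-only low control, DMSO enzyme-plus-substrate high control; Doses: single 20 µM dose; Read-out: percent inhibition versus substrate-only and uninhibited controls; Reagent: 400 µM OMFP.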
Scp1 inh: Scp-1 phosphatase inhibitors, primary screen, biochemical, colorimetric, uHTS; inhibition, % at 20 µM; Carboxy-terminal domain RNA polymerase II polypeptide A small phosphatase 1 (Homo …; 0.88% of 340,000 active; Recombinant Scp1, phosphopeptide, malachite green phosphate absorbance;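 active = inhibition above about 50% at 20 µM, limit read from the data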
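assay system = SCP-1 phosphatase catalytic domain, residues 76-261 | buffer or medium = 50 mM Tris acetate pH 5.5, 0.005% Tween-20, 10 mM MgCl2 | incubation = enzyme reaction 45 min at room temperature, colour 5 min, stabilisation 30 min | signal = Phosphate-binding colour reagent, absorbance read at 630 nm | measure = % inhibition at 20 µM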
DNMT1 inh: human DNMT1 methyltransferase inhibitors, primary screen, biochemical, molecular beacon, fluorescence, HinP1I cleavage, uHTS | DNA (cytosine-5)-methyltransferase 1 (Homo sapiens), P26358 | inhibition (reported as % activation of signal), % at 10 µM | 0.83% of 360,000 active | AID 588458, 2011; in the data active = inhibition above about 50%
STEP block: STEP phosphatase inhibitors, primary screen, biochemical, fluorescence intensity, uHTS; Tyrosine-protein phosphatase non-receptor type 5 (Homo sapiens), P54829; recombinant STEP, OMFP fluorogenic substrate; inhibition, % at 20 µM; 0.25% of 360,000 active;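 active = inhibition at 20 µM, scaled per plate between control wells, above about 37%, limit read from the data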
Target sequence (P54829 whole entry, looked up): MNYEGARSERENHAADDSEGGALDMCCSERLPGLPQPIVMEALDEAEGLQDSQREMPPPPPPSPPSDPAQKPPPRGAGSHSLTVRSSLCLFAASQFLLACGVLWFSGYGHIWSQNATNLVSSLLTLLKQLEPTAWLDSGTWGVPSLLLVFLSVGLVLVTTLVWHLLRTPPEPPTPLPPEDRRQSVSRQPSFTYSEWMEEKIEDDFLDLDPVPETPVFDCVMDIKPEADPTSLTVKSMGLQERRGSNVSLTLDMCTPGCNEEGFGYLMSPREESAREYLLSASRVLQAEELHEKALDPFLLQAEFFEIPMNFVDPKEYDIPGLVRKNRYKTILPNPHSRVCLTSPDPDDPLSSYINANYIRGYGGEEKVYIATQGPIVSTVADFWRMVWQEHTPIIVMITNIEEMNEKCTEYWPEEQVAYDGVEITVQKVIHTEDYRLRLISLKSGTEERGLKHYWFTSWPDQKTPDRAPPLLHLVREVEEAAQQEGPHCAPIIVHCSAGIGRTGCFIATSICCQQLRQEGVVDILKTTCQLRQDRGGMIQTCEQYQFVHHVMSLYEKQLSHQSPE
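System: STEP phosphatase, cell-free reaction; Buffer or medium: Bis-Tris pH 6.0 buffer with DTT, detergent; Incubation: 20 min at room temperature, dark; Measured by: fluorescence, 480/540 nm.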
SUMO1 PPI mod: modulators of SUMO1 protein-protein interactions, primary screen, biochemical, uHTS; Small ubiquitin-related modifier 1 (Homo sapiens), P63165; SUMO1 binding to a labelled peptide, TR-FRET, 1 h; inhibition, % at 20 µM; 0.33% of 360,000 active; in the data active = inhibition above about 37%
Target sequence (P63165 whole entry, looked up): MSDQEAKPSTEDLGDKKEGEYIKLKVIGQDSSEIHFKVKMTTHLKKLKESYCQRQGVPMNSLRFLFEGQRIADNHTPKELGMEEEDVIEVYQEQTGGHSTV
HKDC1 inhibitor: HKDC1 hexokinase inhibitors, primary screen, biochemical, fluorescence, uHTS. Q2TB90. recombinant HKDC1, G6PDH/diaphorase resazurin coupled fluorescence. inhibition, % at 20 µM. 0.16% of 340,000 active;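 active = inhibition above about 35% when tested at 20 µM, limit read from the data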
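Assay system – recombinant HKDC1 (HK5) hexokinase enzyme, produced in-house · Input – HKDC1 at 5 µg/mL · Reagent – glucose plus 1 mM ATP as hexokinase substrates · Timing – 90 min reaction incubation at room temperature, dark · Measured by – G6PDH/diaphorase-coupled fluorescence, 1 mM NADP, 100 µM resazurin, 525/613 nm · Benchmarks – DMSO-enzyme wells negative, buffer-substituted wells positive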
Scp1 confirm: Scp-1 phosphatase inhibitors, retest, confirmation, biochemical, colorimetric, single concentration; recombinant SCP-1 catalytic domain, phosphate release, malachite green absorbance; shares compounds with Scp1 inh; inhibition, % at 20 µM; AID 540281, 2011; 61% of 2,500 active
Scp-1 MG ctr: colorimetric readout interference by compounds, confirmation, artefact control for Scp-1 inhibitor project, biochemical, single concentration; Colorimetric interference counterscreen, malachite green absorbance 630 nm; 2,500 tested, under 10 active; apparent inhibition (interference), % at 20 µM; shares compounds with Scp1 inh; AID 540313, 2011;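 note: compounds added after enzyme reaction finished so only phosphate colour detection is probed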
Scp-1 Tm shift: Scp-1 binding by thermal shift, confirmation, orthogonal assay for Scp-1 inhibitor project, biophysical, differential scanning fluorimetry; shares compounds with Scp1 inh; AID 540329, 2011; 25% of 1,500 active; thermal shift relative to vanadate control, % at 40 µM; Recombinant SCP1, Sypro Orange thermal shift Tm;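 active = substances whose mean melting-temperature shift, as a percentage of the reference inhibitor's shift, reaches about 5.3%, limit read from the data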
DNMT1 interf DR: spectral interference with molecular beacon fluorescence, dose response, artefact control for DNMT1 inhibitor project, biochemical, fluorescent molecular beacon; shares compounds with DNMT1 inh; spectral interference counter-screen; IC50, µM; 200 tested, under 10 active; call rule not given here
DNMT1 inh conf: DNMT1 methyltransferase inhibitor retest, confirmation, biochemical, molecular beacon, fluorescence, single concentration. shares compounds with DNMT1 inh. 8% of 2,300 active. AID 602385, 2012. DNMT1 molecular beacon HinP1I cleavage. inhibition, % at 10 µM;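 active = average inhibition of at least 30% in the single-concentration confirmation test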
Beacon interf: beacon fluorescence artifact counter-screen. 1% of 2,300 active. activation (fluorescence interference), % at 10 µM. DNMT1 molecular beacon spectral interference counterscreen, fluorescence 485/520. AID 602387. shares compounds with DNMT1 inh;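 active = activation of at least 30% at 10 µM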;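 note: DNMT1 catalytic domain with a HinP1I cleavage step and a FAM/dabcyl DNA beacon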
Numbers stand for hits; - = inactive; . = no result given.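 Rule for the calls, unless noted: active = inhibition of at least 30% at 20 µM; inactive = the rest.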

SMILES	LMPTP inh	Scp1 inh	DNMT1 inh	STEP block	SUMO1 PPI mod	HKDC1 inhibitor	Scp1 confirm	Scp-1 MG ctr	Scp-1 Tm shift	DNMT1 inh conf	Beacon interf	others
CCCCN(C(=O)Cn1ncc(Cl)c(Cl)c1=O)c1c(N)n(CC(C)C)c(=O)[nH]c1=O	-	82	61	-	-	-	76	-	6.2	-	-
Cc1ccc(C)c(NC(=O)CN(C)C(=O)c2cccc(-n3cccc3)c2)c1	-	79.3	94.3	-	-	-	57.7	-	-	-	-
CCOc1ccc(C(C)=O)cc1N1C(=O)C2C3C=CC(C3)C2C1=O (stereo not drawn)	-	56	70	-	-	-	31	-	-	-	-
O=C(CCS(=O)(=O)c1ccc(Br)cc1)NCc1ccco1	-	74.7	57.2	-	-	-	66.6	-	-	-	-
O=Cc1ccc2oc3nc4n(c(=O)c3c(=O)c2c1)CCCS4	-	80.4	94.3	-	-	-	66.9	-	-	-	-
CN(C)C(CNC(=O)c1cc(-c2ccco2)nc2ccccc12)c1ccccc1 (stereo not drawn)	-	70.1	85.5	-	-	-	55.0	-	12.5	45.7	-	DNMT1 interf DR=-
O=C(C[n+]1ccccn1)c1ccccc1	-	-	-	-	-	-	.	.	.	.	.
O=C(CSc1nc2cc(Cl)ccc2s1)NC(=O)NCc1ccco1	-	80	54	-	-	-	53	-	-	-	-
O=C(CCS(=O)(=O)c1ccc(Br)cc1)NC1CCCC1	-	75.0	56.2	-	-	-	61.6	-	-	-	-
O=C(CN1C(=O)C(c2ccc(F)cc2)=NC12CCCC2)Nc1ccc(F)cc1	-	-	-	-	-	-	.	.	.	.	.
N=C1/C(=C/c2ccc(Br)o2)C(=O)N=C2SC(CC(=O)N3CCCC3)=NN12	-	88	66	-	57	-	58	-	8.1	-	-
O=C(O)C/C(=C\c1ccc2c(c1)OCO2)c1nc2ccccc2s1	-	-	-	-	-	-	.	.	.	.	.
CC(CS(=O)(=O)c1ccc2c(c1)NC(=O)CS2)C(=O)NCc1ccccc1Cl (stereo not drawn)	-	76.4	93.0	-	90.1	-	80.7	-	-	-	-
CSc1ccc(/C=C(\C(=O)O)c2ccc(S(=O)(=O)N3CCCC3)s2)cc1	-	69	86	-	-	-	68	-	5.6	-	-
CC(C)C1Nc2c(O)cc(Cl)c([N+](=O)[O-])c2C2C=CCC21 (stereo not drawn)	-	-	-	-	-	-	.	.	.	.	.
CN(CC(=O)Nc1c(Cl)cccc1Cl)C(=O)c1cccc(-n2cccc2)c1	-	83.5	68.5	-	-	-	48.5	-	-	-	-
CCc1ccc(OCC(=O)N/N=C\c2ccco2)c([N+](=O)[O-])c1	-	80	81	-	-	-	47	-	-	-	-
Cc1cccc(OCc2nnc(SCC(=O)N3CCCCC3)o2)c1	-	-	-	-	-	-	.	.	.	.	.
CN(CC(=O)Nc1cccc(F)c1)C(=O)c1cccc(-n2cccc2)c1	-	77.2	90.6	-	-	-	61.1	-	6.7	-	-
O=C(O)c1ccc(N2C(=O)c3cccc4c(C(=O)O)ccc(c34)C2=O)cc1	-	71.8	90.6	-	-	-	45.2	-	11.9	-	-
O=C(CCN1C(=O)c2cccc3cccc(c23)C1=O)NCc1cccnc1	-	-	-	-	-	-	.	.	.	.	.
N=C1/C(=C/c2ccco2)C(=O)N=C2SC(CC(=O)N3CCCC3)=NN12	-	73	64	-	-	-	63	-	-	-	-
O=C(CSc1nnc(SCc2ccccc2Cl)s1)N/N=C/c1ccc(C(=O)O)cc1	-	-	-	-	-	-	.	.	.	.	.
CCOC(=O)C1(C)CCN1C(=O)c1ccc(OC)c(C(F)(F)F)c1 (stereo not drawn)	-	.	-	-	-	.	.	.	.	.	.
